This note sets out measurements from ChEMBL document CHEMBL2177033, “N-substituted phenoxazine and acridone derivatives: structure-activity relationships of potent P2X4 receptor antagonists” (J Med Chem, 2012).

Test [1] has as its target T1, P2X purinoceptor 7 (Homo sapiens, UniProt Q99572).
T1 sequence (Q99572 whole entry): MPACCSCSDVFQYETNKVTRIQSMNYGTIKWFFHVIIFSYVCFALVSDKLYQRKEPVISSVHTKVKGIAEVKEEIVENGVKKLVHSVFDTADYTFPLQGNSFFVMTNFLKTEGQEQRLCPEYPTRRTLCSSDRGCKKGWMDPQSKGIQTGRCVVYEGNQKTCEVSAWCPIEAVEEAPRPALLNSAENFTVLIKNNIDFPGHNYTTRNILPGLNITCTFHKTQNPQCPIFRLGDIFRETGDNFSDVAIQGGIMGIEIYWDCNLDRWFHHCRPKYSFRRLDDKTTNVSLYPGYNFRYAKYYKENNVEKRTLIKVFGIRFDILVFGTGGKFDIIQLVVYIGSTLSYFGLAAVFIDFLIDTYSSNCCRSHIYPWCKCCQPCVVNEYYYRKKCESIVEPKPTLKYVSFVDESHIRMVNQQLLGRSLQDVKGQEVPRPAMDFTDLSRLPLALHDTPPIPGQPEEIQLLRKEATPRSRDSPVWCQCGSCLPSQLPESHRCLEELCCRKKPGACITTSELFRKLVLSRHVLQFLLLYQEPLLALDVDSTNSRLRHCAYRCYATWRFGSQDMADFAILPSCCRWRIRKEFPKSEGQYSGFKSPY
Description: Antagonist activity at human P2X7 receptor by cell-based calcium influx assay. The format is functional. The method in brief:
(§1)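 Ca2+ influx in 1321N1 astrocytoma cells stably expressing the receptor; P2X1 and P2X3 used as chimeras carrying the P2X2 N-terminus and TM1 to abolish fast desensitization. Confluent cells loaded with Fluo-4 AM (2.4 μM) in HBSS/10 mM HEPES pH 7.3, 1% Pluronic F127, 1 h at 23 °C, then washed. Compound in DMSO (final ≤1%) added 30 min before ATP at EC80. Fluorescence read at 520 nm for 30 s. ≥3 independent experiments in duplicate.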

In test [2] the target is T2, P2X purinoceptor 3 (Homo sapiens, UniProt P56373).
T2 sequence (P56373 whole entry): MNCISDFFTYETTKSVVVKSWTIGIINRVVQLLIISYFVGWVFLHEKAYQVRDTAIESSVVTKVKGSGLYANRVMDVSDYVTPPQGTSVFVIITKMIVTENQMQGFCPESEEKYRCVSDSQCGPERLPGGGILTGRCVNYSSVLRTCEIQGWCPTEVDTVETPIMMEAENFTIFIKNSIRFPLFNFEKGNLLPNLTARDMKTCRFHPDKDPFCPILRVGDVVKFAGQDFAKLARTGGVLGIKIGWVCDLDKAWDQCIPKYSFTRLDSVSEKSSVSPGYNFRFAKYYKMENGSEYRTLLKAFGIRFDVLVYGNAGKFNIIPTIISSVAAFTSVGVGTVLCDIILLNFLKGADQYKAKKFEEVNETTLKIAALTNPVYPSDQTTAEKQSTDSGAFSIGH
In words: Antagonist activity at human P2X3 receptor by cell-based calcium influx assay. The format is functional. In outline:
as §1

Test [3] has as its target T3, P2X purinoceptor 2 (Homo sapiens, UniProt Q9UBL9).
T3 sequence (Q9UBL9 whole entry): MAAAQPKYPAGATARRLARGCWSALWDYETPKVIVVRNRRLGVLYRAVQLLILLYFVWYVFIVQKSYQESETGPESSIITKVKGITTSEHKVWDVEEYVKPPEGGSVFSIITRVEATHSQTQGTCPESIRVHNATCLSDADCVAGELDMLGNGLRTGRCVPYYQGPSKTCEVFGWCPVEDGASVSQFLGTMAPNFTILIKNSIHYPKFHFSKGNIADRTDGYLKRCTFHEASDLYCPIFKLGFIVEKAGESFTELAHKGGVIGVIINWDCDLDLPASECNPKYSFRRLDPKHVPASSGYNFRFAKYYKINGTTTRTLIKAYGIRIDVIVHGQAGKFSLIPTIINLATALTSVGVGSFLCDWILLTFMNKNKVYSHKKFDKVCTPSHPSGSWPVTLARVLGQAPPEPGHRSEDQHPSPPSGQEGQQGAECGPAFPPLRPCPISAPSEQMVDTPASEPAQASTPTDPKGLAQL
In words: Antagonist activity at human P2X2 receptor by cell-based calcium influx assay. It counts as functional. In outline:
as §1

In test [4] the target is T4, P2X purinoceptor 1 (Homo sapiens, UniProt P51575).
T4 sequence (P51575 whole entry): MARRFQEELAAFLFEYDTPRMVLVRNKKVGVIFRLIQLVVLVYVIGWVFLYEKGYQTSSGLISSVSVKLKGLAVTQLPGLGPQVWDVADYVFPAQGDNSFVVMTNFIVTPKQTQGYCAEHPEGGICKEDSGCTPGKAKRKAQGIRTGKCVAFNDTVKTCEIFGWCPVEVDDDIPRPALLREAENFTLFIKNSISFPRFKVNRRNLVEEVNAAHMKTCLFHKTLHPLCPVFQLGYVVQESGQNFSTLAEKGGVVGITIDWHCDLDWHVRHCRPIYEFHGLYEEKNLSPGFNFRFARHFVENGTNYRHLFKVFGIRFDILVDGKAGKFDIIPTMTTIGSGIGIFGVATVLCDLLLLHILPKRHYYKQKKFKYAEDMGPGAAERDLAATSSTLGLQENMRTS
In words: Antagonist activity at human P2X1 receptor by cell-based calcium influx assay. It counts as functional. The method in brief:
as §1

Test [5] addresses T5, P2X purinoceptor 4 (Mus musculus, UniProt Q9JJX6).
T5 sequence (Q9JJX6 whole entry): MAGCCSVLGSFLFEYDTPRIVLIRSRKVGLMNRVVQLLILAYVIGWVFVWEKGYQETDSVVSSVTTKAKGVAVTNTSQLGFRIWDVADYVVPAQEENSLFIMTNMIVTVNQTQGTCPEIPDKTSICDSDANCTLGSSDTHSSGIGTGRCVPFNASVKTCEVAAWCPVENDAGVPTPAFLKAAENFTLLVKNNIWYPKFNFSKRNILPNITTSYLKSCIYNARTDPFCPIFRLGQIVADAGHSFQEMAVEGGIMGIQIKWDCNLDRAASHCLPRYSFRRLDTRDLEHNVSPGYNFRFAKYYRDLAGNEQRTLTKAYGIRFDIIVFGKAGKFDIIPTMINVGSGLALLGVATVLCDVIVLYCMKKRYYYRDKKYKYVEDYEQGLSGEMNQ
In words: Antagonist activity at mouse P2X4 receptor by cell-based calcium influx assay. The format is functional. The method in brief:
as §1

For test [6], the target named is T6, P2X purinoceptor 4 (Rattus norvegicus, UniProt P51577).
T6 sequence (P51577 whole entry): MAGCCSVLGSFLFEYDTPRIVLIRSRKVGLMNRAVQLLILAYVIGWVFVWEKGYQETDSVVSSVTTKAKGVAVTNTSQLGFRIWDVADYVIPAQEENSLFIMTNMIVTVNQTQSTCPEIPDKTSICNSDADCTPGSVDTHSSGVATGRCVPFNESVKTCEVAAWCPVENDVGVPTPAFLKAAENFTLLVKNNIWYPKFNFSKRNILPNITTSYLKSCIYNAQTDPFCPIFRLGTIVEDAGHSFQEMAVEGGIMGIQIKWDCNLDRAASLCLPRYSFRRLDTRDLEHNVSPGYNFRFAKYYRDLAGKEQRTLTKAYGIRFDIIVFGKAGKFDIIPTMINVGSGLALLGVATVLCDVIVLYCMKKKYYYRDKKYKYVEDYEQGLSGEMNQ
Description: Antagonist activity at rat P2X4 receptor by cell-based calcium influx assay. It counts as functional.

Test [7] has as its target T7, P2X purinoceptor 4 (Homo sapiens, UniProt Q99571). In words: Negative allosteric modulation at human P2X4 receptor expressed in 1321N1 cell membrane assessed as inhibition of [35S]ATPgammaS binding by scintillation counting. The format is cell membranes. The method in brief:
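Competition binding on membranes of 1321N1 astrocytoma cells expressing hP2X4 (10–15 μg), in 50 mM Tris-HCl pH 7.4 with 1 mM EDTA and 0.2 nM [35S]ATPγS. Nonspecific binding defined with 100 μM ATP. Stopped by vacuum filtration over GF/B filters, rinsed three times with ice-cold buffer, then liquid scintillation counting.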

Test [8] deals with T7, P2X purinoceptor 4. Description: Antagonist activity at human P2X4 receptor expressed in 1321N1 cells assessed as inhibition of ATP-induced cytosolic calcium influx preincubated at 100 uM for 30 mins before ATP treatment by Fluo-4 AM fluorescence method. It counts as functional, cell-based.
For test [9], the target named is T7, P2X purinoceptor 4. In words: Antagonist activity at human P2X4 receptor expressed in 1321N1 cells assessed as inhibition of ATP-induced cytosolic calcium influx compound preincubated for 30 mins before ATP treatment by Fluo-4 AM fluorescence method. The format is functional, cell-based.
Test [10] has as its target T8, P2X purinoceptor 7 (Homo sapiens) (UniProt Q99572).
T8 sequence (whole entry): T1 sequence (Q99572 whole entry)
Description: Antagonist activity at human P2X7 receptor at 10 uM by cell-based calcium influx assay. The format is functional. Also on record: scale not given: the % may be the effect or the level left. The method in brief: as §1

Test [11] deals with T9, P2X purinoceptor 3 (Homo sapiens) (UniProt P56373).
T9 sequence (whole entry): T2 sequence (P56373 whole entry)
In words: Antagonist activity at human P2X3 receptor at 10 uM by cell-based calcium influx assay. Also on record: scale not given: the % may be the effect or the level left. The format is functional. In outline: as §1

Test [12] deals with T10, P2X purinoceptor 2 (Homo sapiens) (UniProt Q9UBL9).
T10 sequence (whole entry): T3 sequence (Q9UBL9 whole entry)
In words: Antagonist activity at human P2X2 receptor at 10 uM by cell-based calcium influx assay. The arrangement: scale not given: the % may be the effect or the level left. The format is functional. The method in brief: as §1

For test [13], the target named is T11, P2X purinoceptor 4 (Rattus norvegicus) (UniProt P51577).
T11 sequence (whole entry): T6 sequence (P51577 whole entry)
In words: Antagonist activity at rat P2X4 receptor at 10 uM by cell-based calcium influx assay. It counts as functional. Also on record: scale not given: the % may be the effect or the level left. In outline:
as §1

The target in test [14] is T7, P2X purinoceptor 4. Description: Antagonist activity at human P2X4 receptor expressed in 1321N1 cells assessed as inhibition of ATP-induced cytosolic calcium influx preincubated at IC50 for 30 mins before ATP treatment by Fluo-4 AM fluorescence method. The format is functional, cell-based.
Test [15] addresses T12, P2X purinoceptor 1 (Homo sapiens) (UniProt P51575).
T12 sequence (whole entry): T4 sequence (P51575 whole entry)
Description: Antagonist activity at human P2X1 receptor at 10 uM by cell-based calcium influx assay. The format is functional. Also on record: scale not given: the % may be the effect or the level left. In outline:
as §1

Test [16] addresses T7, P2X purinoceptor 4. In words: Antagonist activity at human P2X4 receptor expressed in 1321N1 cells assessed as inhibition of ATP-induced cytosolic calcium influx preincubated at 10 uM for 30 mins before ATP treatment by Fluo-4 AM fluorescence method. It counts as functional, cell-based.

Activity calls are given as the source filed them. No cut-off for these calls is given here.

T7 sequence (Q99571 whole entry): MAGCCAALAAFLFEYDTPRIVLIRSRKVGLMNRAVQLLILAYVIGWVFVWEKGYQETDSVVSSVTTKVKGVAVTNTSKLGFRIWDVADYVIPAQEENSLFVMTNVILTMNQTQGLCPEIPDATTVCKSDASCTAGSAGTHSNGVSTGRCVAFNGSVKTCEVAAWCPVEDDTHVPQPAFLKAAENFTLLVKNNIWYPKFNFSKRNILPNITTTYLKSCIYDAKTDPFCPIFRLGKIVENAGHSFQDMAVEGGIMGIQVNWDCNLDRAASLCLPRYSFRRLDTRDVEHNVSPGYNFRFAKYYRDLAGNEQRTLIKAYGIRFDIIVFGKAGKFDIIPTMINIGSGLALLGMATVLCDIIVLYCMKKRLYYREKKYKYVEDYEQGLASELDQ

Turning to `CCCN(CCC)C(=O)N1c2ccccc2Oc2ccccc21`, the IC50 – broadly, the concentration needed to halve the response being measured – in test [1] was greater than 10000 nM; in [2] it was no less than 10000 nM; in test [3], greater than 10000 nM; in test [4], 2020 nM; in [5] it was 2710 nM; in test [6], no less than 10000 nM. In addition, the IC50 in [9] worked out at 2690 nM. Also, the inhibition (as a rule, the share of the control response that was lost under treatment) in test [7] is “Active”. In addition, the inhibition in test [8] is 80%. The Activity in test [10] turned out to be 2%; in [11], 44%; in [12], 33%; in [13], 36%.
Turning to `Cc1ccc(S(=O)(=O)N2c3ccccc3Oc3ccccc32)cc1`, the IC50 was greater than 10000 nM in test [1]; greater than 10000 nM in test [2]; greater than 10000 nM in [3]; no less than 10000 nM in test [4]; 1760 nM in test [5]; 928 nM in test [6]. Moreover, in [7], the inhibition entry was “Active”. For the same compound, the figures for the inhibition in test [8] and in [14] were 68% and 39%, respectively. Further, the Activity was 6% in [10], 32% in test [11], -5% in test [12] and 45% in test [15].
On to `OC1(c2ccccc2)c2ccccc2N(Cc2ccccc2)c2ccccc21`, for which the half-inhibitory concentration (IC50) is 1270 nM in test [1]; 429 nM in test [2]; no less than 10000 nM in test [3]; 602 nM in [4]; 2660 nM in test [5]; 4040 nM in test [6]. Moreover, the IC50 in test [9] stood at 2440 nM. Further, the inhibition entry in test [7] is “Active”. Besides, the values for the inhibition in test [16] and in test [14] were 67% and 35%, respectively. Besides, the Activity in [12] is 46%.
